Reference: ChEMBL document CHEMBL1629563, “Pharmacokinetic and safety evaluation of BILR 355, a second-generation nonnucleoside reverse transcriptase inhibitor, in healthy volunteers” (Antimicrob Agents Chemother, 2008)

How the values were obtained:
[1] = system: Homo sapiens; experiment: Ratio of half life in human at 12.5 mg, po in presence of 100 mg of ritonavir to half life in human at 12.5 mg, po; type: ADME, organism-based; details: in vivo
[2] = system: Homo sapiens; experiment: Toxicity in healthy human assessed as occurrence of palpitations at 12.5 mg, po administered as single dose relative to control; type: organism-based; details: in vivo
[3] = system: Homo sapiens; experiment: Toxicity in healthy human assessed as occurrence of fatigue at 5 mg, po administered as single dose relative to control; type: organism-based; details: in vivo
[4] = Apparent oral clearance in healthy human at 50 mg, po administered as single dose; type: ADME, organism-based; details: in vivo
Procedure, shortened: (§1)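 Healthy male volunteers, six active plus two placebo per dose group, single oral dose in PEG solution with 200 ml water after overnight fast; breakfast 60 to 90 min post-dose. EDTA plasma sampled predose to 144 h. Assayed by validated LC-MS/MS after protein precipitation. Noncompartmental analysis, AUC by linear up/log down trapezoidal rule; Vss = CL/F·(MRTp.o. − 1/Ka).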

[5] = system: Homo sapiens; experiment: Toxicity in healthy human assessed as occurrence of fatigue at 87.5 mg, po administered as single dose coadministered with 100 mg of ritonavir; type: organism-based; details: in vivo
[6] = Drug excretion in healthy human urine assessed as unchanged drug at 37.5 mg, po administered as single dose coadministered with 100 mg of ritonavir by high-pressure liquid chromatography-tandem mass spectrometry/mass spectrometry method; type: ADME, organism-based; details: read-out: Drug uptake
Procedure, shortened: (§2)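 Ritonavir 100 mg was given 10 h before and with one oral dose of BILR 355 in PEG solution. Urine was collected by weight as predose blank, then 0-6, 6-24 and 24-72 h, stored at −20°C and assayed by LC-MS/MS. fe = unchanged drug excreted (Ae) as a percentage of dose. Line 50: high-fat breakfast 30 min before dosing.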

[7] = Half life in healthy human at 5 mg, po administered as single dose coadministered with 100 mg of ritonavir; type: ADME, organism-based; details: in vivo
[8] = Apparent oral clearance in healthy human at 37.5 mg, po administered as single dose coadministered with 100 mg of ritonavir; type: ADME, organism-based; details: in vivo
Procedure, shortened: (§3)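 Healthy male volunteers, fasted. Ritonavir 100 mg given 10 h before and again together with single oral BILR 355 in PEG solution. EDTA plasma sampled predose to 144 h. LC-MS/MS assay after protein precipitation. Noncompartmental analysis, AUC by linear up/log down trapezoidal rule; Vss = CL/F·(MRTp.o. − 1/Ka).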

[9] = system: Homo sapiens; experiment: Toxicity in healthy human assessed as occurrence of palpitations at 75 mg, po administered as single dose relative to control; type: organism-based; details: in vivo
[10] = system: Homo sapiens; experiment: Toxicity in healthy human assessed as occurrence of increase in alanine aminotransferase level at 100 mg, po administered as single dose relative to control; type: organism-based; details: in vivo
[11] = Apparent volume of distribution in terminal phase in healthy human at 100 mg, po administered as single dose; type: ADME, organism-based; details: in vivo, read-out: Vz/F
Procedure, shortened: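 Single fasting oral dose of BILR 355 in PEG solution with 200 ml tap water, given to healthy males. Standard breakfast came 60-90 min after the dose. EDTA plasma was sampled predose to 144 h, stored below −18°C and assayed by LC-MS/MS after protein precipitation. Noncompartmental analysis gave Vz/F. Vss/F = CL/F·(MRTp.o. − 1/Ka), with Ka from compartmental modelling.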

[12] = Tmax in healthy human at 50 mg, po administered as single dose; type: ADME, organism-based; details: in vivo
[13] = AUC (0 to last) in healthy human at 25 mg, po administered as single dose; type: ADME, organism-based; parameters: dose 25 mg, route oral, time 0 - last; details: plasma; procedure, shortened: as §1
[14] = system: Homo sapiens; experiment: Toxicity in healthy human assessed as occurrence of increase in alanine aminotransferase level at 50 mg, po administered as single dose relative to control; type: organism-based; details: in vivo
[15] = Apparent volume of distribution at steady state in healthy human at 25 mg, po administered as single dose; type: ADME, organism-based; details: in vivo, read-out: Vss/F; procedure, shortened: as §1
[16] = system: Homo sapiens; experiment: Toxicity in healthy human assessed as occurrence of fatigue at 75 mg, po administered as single dose relative to control; type: organism-based; details: in vivo
[17] = AUC (0 to infinity) in high fat fed healthy human at 50 mg, po administered as single dose coadministered with 100 mg of ritonavir; type: ADME, organism-based; parameters: dose 50 mg, time infinity, route oral; details: plasma
Procedure, shortened: (§4)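 Fed cohort of 6 healthy men given an FDA-type high-fat breakfast (about 150, 250 and 500 to 600 cal from protein, carbohydrate and fat) 30 min before dosing. Ritonavir 100 mg given 10 h earlier and again with the single oral dose in PEG solution. Plasma sampled to 144 h, LC-MS/MS, noncompartmental analysis.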

[18] = Renal clearance in high fat fed healthy human at 50 mg, po administered as single dose coadministered with 100 mg of ritonavir by high-pressure liquid chromatography-tandem mass spectrometry/mass spectrometry method; type: ADME, organism-based, Kidney; details: in vivo, read-out: CL_renal (converted)
[19] = Apparent oral clearance in healthy human at 25 mg, po administered as single dose; type: ADME, organism-based; details: in vivo; procedure, shortened: as §1
[20] = Half life in healthy human at 62.5 mg, po administered as single dose coadministered with 100 mg of ritonavir; type: ADME, organism-based; details: in vivo
[21] = Apparent oral clearance in healthy human at 50 mg, po administered as single dose coadministered with 100 mg of ritonavir; type: ADME, organism-based; details: in vivo; procedure, shortened: as §3
[22] = Tmax in healthy human at 25 mg, po administered as single dose coadministered with 100 mg of ritonavir; type: ADME, organism-based; details: in vivo
[23] = Mean residence time in healthy human at 25 mg, po administered as single dose; type: ADME, organism-based; details: in vivo
[24] = Apparent oral clearance in high fat fed healthy human at 50 mg, po administered as single dose coadministered with 100 mg of ritonavir; type: ADME, organism-based; details: in vivo; procedure, shortened: as §4
[25] = Cmax in healthy human at 25 mg, po administered as single dose coadministered with 100 mg of ritonavir by high-pressure liquid chromatography-tandem mass spectrometry/mass spectrometry method; type: ADME, organism-based; parameters: dose 25 mg, route oral; details: in vivo
Procedure, shortened: (§5)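 Healthy male volunteers, fasted overnight, got one oral dose of BILR 355 in PEG solution with 200 ml water. Ritonavir 100 mg was given 10 h before and again with the dose. Plasma was sampled (EDTA) from predose to 144 h and assayed by validated LC-MS/MS. Cmax and Vz/F came from noncompartmental analysis. Vss/F = CL/F·(MRTp.o. − 1/Ka), with Ka from compartmental modelling.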

[26] = system: Homo sapiens; experiment: Toxicity in healthy human assessed as occurrence of diarrhea at 12.5 mg, po administered as single dose coadministered with 100 mg of ritonavir; type: organism-based; details: in vivo
[27] = Apparent volume of distribution at steady state in healthy human at 87.5 mg, po administered as single dose coadministered with 100 mg of ritonavir; type: ADME, organism-based; details: in vivo, read-out: Vss/F; procedure, shortened: as §5
[28] = system: Homo sapiens; experiment: Toxicity in healthy human assessed as occurrence of fatigue at 12.5 mg, po administered as single dose coadministered with 100 mg of ritonavir; type: organism-based; details: in vivo
[29] = Drug excretion in healthy human urine assessed as unchanged drug in high fat fed healthy human at 50 mg, po administered as single dose coadministered with 100 mg of ritonavir by high-pressure liquid chromatography-tandem mass spectrometry/mass spectrometry method; type: ADME, organism-based; details: read-out: Drug uptake; procedure, shortened: as §2
[30] = system: Homo sapiens; experiment: Toxicity in healthy human assessed as occurrence of headache at 75 mg, po administered as single dose relative to control; type: organism-based; details: in vivo
[31] = Apparent volume of distribution at steady state in healthy human at 37.5 mg, po administered as single dose coadministered with 100 mg of ritonavir; type: ADME, organism-based; details: in vivo, read-out: Vss/F; procedure, shortened: as §5

Ratio [1]: 3.9
CL/F [4]: 2150 mL/min
dose excreted [6]: 4.58%
half-life [7]: 14.7 h
CL/F [8]: 109 mL/min
Vd/F [11]: 213 L
Tmax [12]: 0.667 h
AUC(0-t) [13]: 128 ng·h/mL
Vd/F [15]: 914 L
AUC(0-inf) [17]: 8300 ng·h/mL
CL renal [18]: 4.98 mL/min
CL/F [19]: 3400 mL/min
half-life [20]: 9.73 h
CL/F [21]: 131 mL/min
Tmax [22]: 1.75 h
MRT [23]: 4.52 h
CL/F [24]: 104 mL/min
Cmax [25]: 226 ng/mL
Vd/F [27]: 112 L
dose excreted [29]: 4.62%
Vd/F [31]: 105 L
SMILES: CCN1c2ncc(CCOc3cc[n+]([O-])c4ccccc34)cc2C(=O)N(C)c2cccnc21 [BILR 355]
Activity [2]: 0%
Activity [3]: 0%
Activity [5]: 0%
Activity [9]: 16.7%
Activity [10]: 0%
Activity [14]: 0%
Activity [16]: 16.7%
Activity [26]: 0%
Activity [28]: 0%
Activity [30]: 0%
